ChEMBL document CHEMBL1125875, “Renin inhibitory peptides. Incorporation of polar, hydrophilic end groups into an active renin inhibitory peptide template and their evaluation in a human renin infused rat model and in conscious sodium-depleted monkeys” (J Med Chem, 1991)
Numbered stars: 1 amine (or outer) side, 2 acyl side, 3 side chain; on linkers, the order of the positions; unused ones are H or OH. Square brackets hold non-standard residues; d marks the D form. Peptide text beside a SMILES is read from it. * marks the point of attachment. ξ: configuration not given here. LeuΨ(ξCHOHCH2)Val = CC(C)C[C@H](N[*:1])C(O)C[C@H](C(=O)[*:2])C(C)C; X1 = CC(C)[C@H](C[C@H](O)[C@H](CC1CCCCC1)N[*:1])C(=O)[*:2]; Suberoyl(NMe-taurine) = CN(CCS(=O)(=O)O)C(=O)CCCCCCC(=O)*; X3 = CC(C)C[C@H](N[*:1])[C@@H](O)C[C@H](C(=O)[*:2])C(C)C; NH(2-picolyl-N-oxide) = [O-][n+]1ccccc1CN*; γGlu = O=C(O)[C@H](CCC(=O)[*:2])N[*:1]; NMeH = CN[C@@H](Cc1c[nH]cn1)C(=O)O; NHCH2(2-pyridyl) = c1ccc(CN*)nc1; X4 = O=C(CCCO[P+]([O-])(O)O)*; X5 = O=C(CCCOP(=O)(O)O)*; X2 = O=C(COP(=O)(O)O)*

Each compound was assayed against T1, Renin (Homo sapiens, UniProt P00797) (assay: Inhibition of human plasma renin.).
T1 sequence (P00797 whole entry): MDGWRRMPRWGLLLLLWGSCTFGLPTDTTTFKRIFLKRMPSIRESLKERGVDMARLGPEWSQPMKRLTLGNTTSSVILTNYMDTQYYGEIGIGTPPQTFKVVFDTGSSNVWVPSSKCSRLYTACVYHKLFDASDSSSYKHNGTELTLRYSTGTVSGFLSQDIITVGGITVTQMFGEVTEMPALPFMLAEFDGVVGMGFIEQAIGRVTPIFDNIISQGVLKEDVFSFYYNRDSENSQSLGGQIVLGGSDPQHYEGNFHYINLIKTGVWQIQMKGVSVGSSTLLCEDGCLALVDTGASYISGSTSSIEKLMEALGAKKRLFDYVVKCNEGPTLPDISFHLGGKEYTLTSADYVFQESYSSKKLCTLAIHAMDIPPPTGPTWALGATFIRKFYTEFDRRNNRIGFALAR
Assay type: cell-free
Outline: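 IC50 taken as the inhibitor concentration at which 50% of renin enzymatic activity remains.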
`CC(C)CCNC(=O)[C@@H](C[C@H](O)[C@H](CC1CCCCC1)NC(=O)[C@H](Cc1c[nH]cn1)N(C)C(=O)[C@H](Cc1ccccc1)NC(=O)CC(C)(C)N)C(C)C` gave an IC50 of 0.41 nM.
`CC[C@H](C)[C@H](NC(=O)[C@@H](C[C@H](O)[C@H](CC(C)C)NC(=O)[C@H](Cc1c[nH]cn1)N(C)C(=O)[C@H](Cc1ccccc1)NC(=O)CCCCCCC(=O)N(C)CCS(=O)(=O)O)C(C)C)C(=O)NCc1ccccn1` showed an IC50 of 0.66 nM.
Compound `CC(C)CCNC(=O)[C@@H](C[C@H](O)[C@H](CC1CCCCC1)NC(=O)[C@H](Cc1c[nH]cn1)N(C)C(=O)[C@H](Cc1ccccc1)NC(=O)[C@@H]1CCCN1C(=O)CC[C@H](N)C(=O)O)C(C)C` has an IC50 of 0.28 nM.
In the case of `CC[C@H](C)[C@H](NC(=O)[C@@H](C[C@H](O)[C@H](CC1CCCCC1)NC(=O)[C@H](Cc1c[nH]cn1)N(C)C(=O)[C@H](Cc1ccccc1)NC(=O)CC(C)(C)N)C(C)C)C(=O)NCc1cccc[n+]1[O-]`, the IC50 is reported as 0.43 nM.
Compound `CC[C@H](C)[C@H](NC(=O)[C@@H](C[C@H](O)[C@H](CC1CCCCC1)NC(=O)[C@H](Cc1c[nH]cn1)N(C)C(=O)[C@H](Cc1ccccc1)NC(=O)CC(C)(C)N)C(C)C)C(=O)NCc1ccccn1` has an IC50 of 0.29 nM.
For `CC[C@H](C)[C@H](NC(=O)[C@@H](C[C@H](O)[C@H](CC(C)C)NC(=O)[C@H](Cc1c[nH]cn1)N(C)C(=O)[C@H](Cc1ccccc1)NC(=O)CCCCCCC(=O)N(C)CCS(=O)(=O)O)C(C)C)C(=O)NCc1cccc[n+]1[O-]`, the IC50 was 1.2 nM.
For `CC[C@H](C)[C@H](NC(=O)[C@@H](CC(O)[C@H](CC(C)C)NC(=O)[C@H](Cc1c[nH]cn1)N(C)C(=O)[C@H](Cc1ccccc1)NC(=O)[C@@H]1CCCN1C(=O)COP(=O)(O)O)C(C)C)C(=O)NCc1cccc[n+]1[O-]` (some centres undefined) (X2-PF[NMeH][LeuΨ(ξCHOHCH2)Val]I-{NH(2-picolyl-N-oxide)}), the IC50 was 2.5 nM.
In the case of `CC[C@H](C)[C@H](NC(=O)[C@@H](C[C@H](O)[C@H](CC(C)C)NC(=O)[C@H](Cc1c[nH]cn1)N(C)C(=O)[C@H](Cc1ccccc1)NC(=O)[C@@H]1CCCN1C(=O)COP(=O)(O)O)C(C)C)C(=O)NCc1ccccn1` (X2-PF[NMeH][X3]I-{NHCH2(2-pyridyl)}), the IC50 is reported as 1.6 nM.
In the case of `CC[C@H](C)[C@H](NC(=O)[C@@H](CC(O)[C@H](CC(C)C)NC(=O)[C@H](Cc1cnc[nH]1)N(C)C(=O)[C@H](Cc1ccccc1)NC(=O)[C@@H]1CCCN1C(=O)CCCO[P+]([O-])(O)O)C(C)C)C(=O)NCc1cccc[n+]1[O-]` (some centres undefined) (X4-PF[NMeH][LeuΨ(ξCHOHCH2)Val]I-{NH(2-picolyl-N-oxide)}), the IC50 is reported as 1.9 nM.
With `CC[C@H](C)[C@H](NC(=O)[C@@H](C[C@H](O)[C@H](CC(C)C)NC(=O)[C@H](Cc1c[nH]cn1)N(C)C(=O)[C@H](Cc1ccccc1)NC(=O)[C@@H]1CCCN1C(=O)CCCOP(=O)(O)O)C(C)C)C(=O)NCc1ccccn1` (X5-PF[NMeH][X3]I-{NHCH2(2-pyridyl)}) the IC50 was 0.45 nM.
`CC[C@H](C)[C@H](NC(=O)[C@@H](CC(O)[C@H](CC(C)C)NC(=O)[C@H](Cc1c[nH]cn1)N(C)C(=O)[C@H](Cc1ccccc1)NC(=O)[C@@H]1CCCN1C(=O)CCCCCCC(=O)N(C)CCS(=O)(=O)O)C(C)C)C(=O)NCc1cccc[n+]1[O-]` (some centres undefined) ({Suberoyl(NMe-taurine)}-PF[NMeH][LeuΨ(ξCHOHCH2)Val]I-{NH(2-picolyl-N-oxide)}) gave an IC50 of 0.31 nM.
Compound `CC[C@H](C)[C@H](NC(=O)[C@@H](CC(O)[C@H](CC(C)C)NC(=O)[C@H](Cc1c[nH]cn1)N(C)C(=O)[C@H](Cc1ccccc1)NC(=O)[C@@H]1CCCN1C(=O)CCCCCCC(=O)N(C)CCS(=O)(=O)O)C(C)C)C(=O)NCc1ccccn1` (some centres undefined) ({Suberoyl(NMe-taurine)}-PF[NMeH][LeuΨ(ξCHOHCH2)Val]I-{NHCH2(2-pyridyl)}) has an IC50 of 1.8 nM.
With `CC[C@H](C)[C@H](NC(=O)[C@@H](C[C@H](O)[C@H](CC1CCCCC1)NC(=O)[C@H](Cc1c[nH]cn1)N(C)C(=O)[C@H](Cc1ccccc1)NC(=O)[C@@H]1CCCN1C(=O)CC[C@H](N)C(=O)O)C(C)C)C(=O)NCc1cccc[n+]1[O-]` (γGlu-PF[NMeH][X1]I-{NH(2-picolyl-N-oxide)}) the IC50 was 0.32 nM.
With `CC[C@H](C)[C@H](NC(=O)[C@@H](C[C@H](O)[C@H](CC1CCCCC1)NC(=O)[C@H](Cc1c[nH]cn1)N(C)C(=O)[C@H](Cc1ccccc1)NC(=O)[C@@H]1CCCN1C(=O)CC[C@H](N)C(=O)O)C(C)C)C(=O)NCc1ccccn1` (γGlu-PF[NMeH][X1]I-{NHCH2(2-pyridyl)}) the IC50 was 0.29 nM.
